Experimental data taken from PMC5616206 (Toxicology Reports, 2016).
Entries after “also recorded” stand apart in the source; their conditions may differ.

Test system: S. typhimurium strains TA98, TA100, TA1535, TA1537 and E. coli strain WP2 uvrA
Assay: Bacterial reverse mutation test
Assay type: cell-based
Conditions: 50–5000 μg/plate, plate incorporation, ±S9
How it was run: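 The assay followed OECD Guideline 471 and used S. typhimurium TA98, TA100, TA1535 and TA1537 and E. coli WP2 uvrA. It was run with and without S9 from livers of Aroclor 1254-treated Sprague-Dawley rats. One compound was tested at 21–5000 μg/plate by plate incorporation and pre-incubation. The other was tested at 50–5000 μg/plate in an initial toxicity-mutation test and a confirmatory mutation test.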

COC[C@@H](CC(C)C)NC(=O)c1ccc(C)c(C)c1 [S9229, (R)-N-(1-methoxy-4-methylpentan-2-yl)-3,4-dimethylbenzamide]
Reverse mutation (in vitro), Result: not mutagenic; also recorded: Negative
